ChEMBL document CHEMBL1138854, “Synthesis and antitumor activity of guanylhydrazones from 6-(2,4-dichloro-5-nitrophenyl)imidazo[2,1-b]thiazoles and 6-pyridylimidazo[2,1-b]thiazoles(1)” (2006)
Calls of active or inactive are those of the source. No cut-off for these calls is given here.

How the values were obtained:
HL-60 [1] = experiment: Induction of cell death in HL60 cells at 50 uM within 3 hrs relative to control; type: functional, Homo sapiens
Outline: (§1)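 Compound was dissolved in DMSO and diluted into complete medium; controls received matching DMSO. Cell death was scored by propidium iodide flow cytometry and by trypan blue exclusion. One experiment is shown, repeated three times.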

[2] = Antitumor activity against breast cell lines of the NCI60 panel; type: functional; conditions: Homo sapiens
Outline: (§2)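 Run by NCI in the 60-cell-line panel (details in Supporting Information). Highest concentration 10^-4 M unless noted (one case 10-2.6 M). Values expressed as -log molar concentration giving 50% growth inhibition (pGI50), total cytostasis (pTGI) or 50% cell kill (pLC50); only values >4.00 reported; mean graph midpoint is the calculated panel mean.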

[3] = Antitumor activity against colon cell lines of the NCI60 panel; type: functional; conditions: Homo sapiens; outline: as §2
HL-60 [4] = experiment: Increase in p27 level in HL60 cells at 25 uM after 24 hrs; type: functional, cell-based; conditions: Homo sapiens
Outline: (§3)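 HL60 cells held 24 h with or without 25 µM compound (DMSO vehicle); cellular proteins extracted and p21 and p27 detected by Western blotting with specific antibodies. Repeated at least twice.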

[5] = biological target: T1, S-adenosylmethionine decarboxylase proenzyme (Homo sapiens) (UniProt P17707); experiment: Inhibition of SAMDC in HL60 cells by release of radioactive CO2 from [14C-carboxyl]S-adenosylmethionine; conditions: HL-60
T1 sequence (whole entry): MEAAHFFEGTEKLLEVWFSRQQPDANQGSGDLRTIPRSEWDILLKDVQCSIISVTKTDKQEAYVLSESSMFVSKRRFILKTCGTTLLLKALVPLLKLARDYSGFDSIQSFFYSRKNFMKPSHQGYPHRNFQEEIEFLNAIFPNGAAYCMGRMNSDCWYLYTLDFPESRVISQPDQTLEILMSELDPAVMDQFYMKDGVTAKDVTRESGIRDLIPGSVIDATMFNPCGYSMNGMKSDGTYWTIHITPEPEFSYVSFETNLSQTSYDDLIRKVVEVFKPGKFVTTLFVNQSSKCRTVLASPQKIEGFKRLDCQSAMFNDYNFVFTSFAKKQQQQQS

[6] = Antitumor activity against renal cell lines of the NCI60 panel; type: functional, Homo sapiens; conditions: Homo sapiens, renal; outline: as §2
HL-60 [7] = experiment: Cell cycle arrest in HL60 cells by accumulation in G2/M phase at 25 uM after 24 hrs
HL-60 [8] = experiment: Reduction in G0/G1 phase of cell cycle arrest in HL60 cells; type: functional, cell-based; conditions: Homo sapiens
Outline: (§4)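 HL60 cells (RPMI 1640, 10% FCS, 2 mM glutamine, 37 °C, 5% CO2) exposed to graded concentrations for 24 h; compound in DMSO diluted in complete medium, DMSO vehicle controls. Nuclei isolated, kept at 4 °C in dark, stained with 50 µg/mL propidium iodide just before flow cytometry; DNA profiles give G0/G1, S, G2/M fractions. Mean ± SEM of three determinations.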

HL-60 [9] = experiment: Reduction in cell proliferation of HL60 cells at 25 uM after 48 hrs relative to control; type: functional, Homo sapiens; parameters: scale not given: the % may be the effect or the level left
Outline: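 HL60 cells in complete RPMI medium incubated with compound (DMSO-diluted; vehicle controls); total cell number counted by flow cytometry relative to control. One experiment shown, repeated three times.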

HL-60 [10] = experiment: Mitochondrial potential in HL60 cells assessed as decrease in mitochondrial membrane potential by DiOC6 staining at 25 uM after 24 hrs; parameters: scale not given: the % may be the effect or the level left
[11] = Antitumor activity against prostate cell lines of the NCI60 panel; type: functional; conditions: Homo sapiens; outline: as §2
HL-60 [12] = experiment: Reduction in S phase of cell cycle arrest in HL60 cells; type: functional, cell-based; conditions: Homo sapiens; outline: as §4
[13] = Antitumor activity against CNS cell lines of the NCI60 panel; type: functional; conditions: Homo sapiens; outline: as §2
HL-60 [14] = experiment: Cell cycle arrest in HL60 cells by accumulation in G2/M phase; type: functional, cell-based; conditions: Homo sapiens; outline: as §4
HL-60 [15] = experiment: Induction of cell death in HL60 cells at 25 uM after 48 hrs relative to control; type: functional, Homo sapiens; outline: as §1
NSCLC = experiment: Antitumor activity against NSCLC cell lines of the NCI60 panel; type: functional; conditions: Homo sapiens; outline: as §2
[16] = Antitumor activity against melanoma cell lines of the NCI60 panel; type: functional; conditions: Homo sapiens; outline: as §2
[17] = Antitumor activity against ovarian cell lines of the NCI60 panel; type: functional; conditions: Homo sapiens; outline: as §2
[18] = Antitumor activity against leukemia cell lines of the NCI60 panel; type: functional; conditions: Homo sapiens; outline: as §2
HL-60 [19] = experiment: Increase in p21 level in HL60 cells at 25 uM after 24 hrs; type: functional, cell-based; conditions: Homo sapiens; outline: as §3
HL-60 [20] = experiment: Induction of cell death in HL60 cells at 50 uM after 24 hrs relative to control; type: functional, Homo sapiens; outline: as §1

In the case of `Cc1sc2nc(-c3ccccn3)c(/C=N/NC(=N)N)n2c1C`, the Activity (HL-60 [1]) is reported as 45%, the GI50 [2] is reported as 22.9 µM and the TGI ([2]; read-out: pTGI (converted)) is reported as 41.7 µM. For the same compound, the GI50 [3] was 18.2 µM, the TGI ([3]; read-out: pTGI (converted)) was 40.7 µM and the Activity (HL-60 [4]) was “Active”. The Activity [5] was “inactive”, the GI50 [6] was 6.61 µM and the TGI ([6]; read-out: pTGI (converted)) was 31.6 µM. The Activity (HL-60 [7]) was 52%, the Activity (HL-60 [8]) was “Active” and the Activity (HL-60 [9]) was over 80%. The Activity (HL-60 [10]) was 50%, the GI50 [11] was 22.4 µM and the TGI ([11]; read-out: pTGI (converted)) was 57.5 µM. The Activity (HL-60 [12]) was “Active”, the GI50 [13] was 20.9 µM and the TGI ([13]; read-out: pTGI (converted)) was 41.7 µM. The Activity (HL-60 [14]) was “Dose-dependent effect”, the Activity (HL-60 [15]) was 25% and the GI50 (NSCLC) was 18.2 µM. It also gave a TGI (NSCLC; read-out: pTGI (converted)) of 37.2 µM, a GI50 [16] of 17 µM and a TGI ([16]; read-out: pTGI (converted)) of 33.1 µM. For the same compound, the GI50 [17] was 18.6 µM, the TGI ([17]; read-out: pTGI (converted)) was 37.2 µM and the GI50 [18] was 52.5 µM. The TGI ([18]; read-out: pTGI (converted)) was 83.2 µM, the Activity (HL-60 [19]) was “Active” and the Activity (HL-60 [20]) was 100%.
